For series [1], the system named is Hepatitis C virus. Nature of the series: Antiviral activity against HCV in human NNC2 cells assessed as inhibition of viral RNA replication after 3 days by RT-PCR analysis.
A short description of series [2]: Cytotoxicity against human NNC2 cells assessed as decrease in GAPDH RNA level after 3 days by RT-PCR. The format is cell-based. The note with it: for CC50 at 72 h: NNC2 cells; for CC50: nnc2, 72 h. The method in brief: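 NNC #2 cells carrying full-genomic HCV RNA replicons were grown in high-glucose DMEM with 10% FBS and 1 mg/mL G418. Cells were seeded at 5 × 10⁴ cells/mL and cultured 24 h at 37 °C. Medium was then replaced with DMEM/10% FBS containing graded compound concentrations for 3 days. HCV RNA and GAPDH RNA were quantified by real-time RT-PCR. EC50 and CC50 are the concentrations lowering each RNA to 50% of control.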

The subject of series [3] is Hepatitis C virus. Nature of the series: Antiviral activity against HCV in human NNC2 cells assessed as inhibition of viral RNA replication at 10 uM after […] by RT-PCR analysis. It counts as functional, Hepacivirus hominis.
The nature of series [4]: Cytotoxicity against human NNC2 cells assessed as decrease in GAPDH RNA level at 10 uM after 3 days by RT-PCR. The format is cell-based. The note with it: for cytotoxicity at 72 h, 10 µM: NNC2 cells, read-out: INH; for inhibition (INH): nnc2, 72 h, 10 µM.
Series [5] relates to Hepatitis C virus. Put plainly: Antiviral activity against HCV in human NNC2 cells assessed as inhibition of viral RNA replication at 10 uM after 3 days by RT-PCR analysis. The note with it: Hepacivirus hominis.
Series [6] is described as follows: Selectivity index, CC50 for human NNC2 cells to IC50 for Hepatitis C virus. It counts as functional.
Where [7] appears, read: Hepatitis C virus, NNC2, 3 days, read-out: EC50.

This note sets out measurements from ChEMBL document CHEMBL1156166, “Structural development studies of anti-hepatitis C virus agents with a phenanthridinone skeleton” (Bioorg Med Chem, 2010).

The EC50 is the concentration at which the effect is half-maximal. What is called CC50 is the concentration giving 50% cytotoxicity. As a reminder, the inhibition is the change of the read-out against control, counted positive when it falls.

Active and inactive are the calls of the source. No cut-off for these calls is given here.

Turning to `CCCCCCn1c(=O)c2ccccc2c2cc(C(O)(C(F)(F)F)C(F)(F)F)ccc21`, the EC50 in the series with Hepatitis C virus [1] (setting [7]) is 4.8 µM. For the same compound, in series [2], the CC50 at 72 h was found to be 12.2 µM.

`CCCCn1c(=O)c2ccccc2c2cc3c(cc21)C(C)(C)CCC3(C)C`: the EC50 in the series with Hepatitis C virus [1] (setting [7]) turned out to be 18.7 µM. The CC50 at 72 h in series [2] came out at 27.3 µM.

As for `CCCCn1c(=O)c2ccccc2c2cc(C(C)(C)C)ccc21`, in the series with Hepatitis C virus [1] (setting [7]), the EC50 was 10.6 µM. In addition, the CC50 at 72 h in series [2] amounted to 24.9 µM.

On to `CCCCn1c(=O)c2ccccc2c2cc(C(O)(C(F)(F)F)C(F)(F)F)ccc21`, for which the EC50 in the series on Hepatitis C virus [1] (setting [7]) is 3.7 µM. Moreover, in series [2], the CC50 at 72 h came to 12.5 µM.

For `CCCCn1c(=O)c2cc(C)ccc2c2ccccc21`, the inhibition at 10 µM with Hepatitis C virus [3] is 87%. For the same compound, the cytotoxicity at 72 h, 10 µM in series [4] was 88.8%.

As for `CCCCn1c(=O)c2ccccc2c2cc(C(C)C)ccc21`, in the series with Hepatitis C virus [1] (setting [7]), the EC50 was 16.2 µM. Further, the CC50 at 72 h in series [2] amounted to 29.7 µM.

Take `CC1(C)CCC(C)(C)c2cc3c(cc21)c1ccccc1c(=O)n3Cc1ccccc1`: the EC50 with Hepatitis C virus [1] (setting [7]) was determined as 21.2 µM. Further, the CC50 at 72 h in series [2] was 31.8 µM.

With `CCCCn1c(=O)c2ccccc2c2cccc(C)c21`, the inhibition entry in the series on Hepatitis C virus [5] is “inactive”. Besides, the “inhibition (INH)” value in series [4] was “Not Active”.

On to `CCCCn1c(=O)c2ccc(C)cc2c2ccccc21`, for which the inhibition entry in the series on Hepatitis C virus [5] was “inactive”. Moreover, in series [4], the “inhibition (INH)” value was “Not Active”.

Consider `CCCCn1c(=O)c2ccccc2c2cc(C)ccc21`, for which the EC50 in the series on Hepatitis C virus [1] (setting [7]) was determined as 35.8 µM. Besides, the inhibition at 10 µM with Hepatitis C virus [3] was 42%. For the same compound, the CC50 at 72 h in series [2] came out at 38.4 µM. Moreover, the cytotoxicity at 72 h, 10 µM in series [4] was determined as 98.5%.

As for `CCCCn1c(=O)c2ccccc2c2ccc(C)cc21`, in the series on Hepatitis C virus [5], the inhibition entry was “inactive”. For the same compound, in series [4], the cytotoxicity at 72 h, 10 µM is 70.7%.

For `CCCCn1c(=O)c2ccccc2c2ccccc21`, the EC50 in the series on Hepatitis C virus [1] (setting [7]) was greater than 58.3 µM. For the same compound, the inhibition result with Hepatitis C virus [5] is “inactive”. The CC50 at 72 h in series [2] turned out to be 58.3 µM. In addition, the “inhibition (INH)” value in series [4] was “Not Active”.

In the case of `CCCCn1c(=O)c2ccccc2c2c(C)cccc21`, the inhibition entry in the series with Hepatitis C virus [5] is “inactive”. The cytotoxicity at 72 h, 10 µM in series [4] was 85.2%.

In the case of `CCCCn1c(=O)c2ccccc2c2ccc3ccccc3c21`, the EC50 in the series with Hepatitis C virus [1] (setting [7]) stood at 19.5 µM. Moreover, the CC50 at 72 h in series [2] was 24.3 µM.

Take `CCCCCCCCCn1c(=O)c2ccccc2c2cc(C(O)(C(F)(F)F)C(F)(F)F)ccc21`: in the series with Hepatitis C virus [1] (setting [7]), the EC50 came to 8.3 µM. In series [2], the half-maximal cytotoxic concentration (CC50) at 72 h is 10.2 µM.

In the case of `CCn1c(=O)c2ccccc2c2cc(C(O)(C(F)(F)F)C(F)(F)F)ccc21`, the EC50 with Hepatitis C virus [1] (setting [7]) was found to be 14.1 µM. The CC50 at 72 h in series [2] is greater than 40 µM.

`CCCCn1c(=O)c2ccccc2c2cc(C(C)O)ccc21` (stereo not given): the EC50 in the series on Hepatitis C virus [1] (setting [7]) was 21.8 µM. The CC50 at 72 h in series [2] is 51.4 µM.

On to `CCCCn1c(=O)c2ccccc2c2cc(O)ccc21`, for which, in the series on Hepatitis C virus [1] (setting [7]), the EC50 was determined as 37.9 µM. Also, in series [2], the CC50 at 72 h is 43.7 µM.

On to `O=c1c2ccccc2c2cc(C(O)(C(F)(F)F)C(F)(F)F)ccc2n1Cc1ccccc1`, for which, in the series with Hepatitis C virus [1] (setting [7]), the concentration giving a half-maximal response (EC50) was found to be 7.7 µM. Further, the CC50 at 72 h in series [2] came out at 18.2 µM.

`CCCCn1c(=O)c2cc3ccccc3cc2c2ccccc21`: in series [6], the “Selectivity Index” value was greater than 3.64. Moreover, the EC50 in the series on Hepatitis C virus [1] (setting [7]) was 11 µM. The CC50 at 72 h in series [2] is greater than 40 µM.

With `CCCCn1c(=O)c2ccccc2c2cc3ccccc3cc21`, in series [6], the “Selectivity Index” value came to 1.97. Moreover, the concentration for a half-maximal effect (EC50) in the series with Hepatitis C virus [1] (setting [7]) was determined as 3.2 µM. In series [2], the CC50 at 72 h was 6.3 µM.

In the case of `CCCCn1c(=O)c2ccccc2c2cc(C(C)=O)ccc21`, in the series on Hepatitis C virus [1] (setting [7]), the EC50 turned out to be 18.7 µM. The cytotoxic concentration (CC50) at 72 h in series [2] is 27.3 µM.

`CCCCn1c(=O)c2ccccc2c2cc(CCc3ccccc3)ccc21`: the EC50 with Hepatitis C virus [1] (setting [7]) was determined as 21 µM. In addition, the CC50 at 72 h in series [2] worked out at 24.1 µM.

Turning to `CCCCn1c(=O)c2cc3c(cc2c2ccccc21)C(C)(C)CCC3(C)C`, in the series with Hepatitis C virus [1] (nnc2), the EC50 entry is “Not Active”. Further, the CC50 entry in series [2] was “Not Active”.

With `CCCCn1c(=O)c2ccccc2c2cc(CO)ccc21`, the EC50 in the series on Hepatitis C virus [1] (setting [7]) was determined as 21.5 µM. Further, the CC50 at 72 h in series [2] was greater than 50 µM.

`CCCCn1c(=O)c2ccccc2c2c3ccccc3ccc21`: the EC50 in the series on Hepatitis C virus [1] (setting [7]) was 29.1 µM. The CC50 at 72 h in series [2] came out at 44.5 µM.

Turning to `CCCCn1c(=O)c2ccc3ccccc3c2c2ccccc21`, the EC50 in the series on Hepatitis C virus [1] (setting [7]) was greater than 31.4 µM. Further, the CC50 at 72 h in series [2] amounted to 31.4 µM.

Regarding `CC1(C)CCC(C)(C)c2cc3c(cc21)c1ccccc1c(=O)n3CC1CCCCC1`, the EC50 result with Hepatitis C virus [1] (nnc2) is listed as “Not Active”. Further, in series [2], the CC50 entry is recorded as “Not Active”.

For `CCCCn1c(=O)c2cccc(C)c2c2ccccc21`, the inhibition result in the series on Hepatitis C virus [5] was “inactive”. In addition, in series [4], the cytotoxicity at 72 h, 10 µM is 94.9%.

Regarding `CCCCn1c(=O)c2ccccc2c2cc(C(F)(F)F)ccc21`, in the series with Hepatitis C virus [1] (setting [7]), the EC50 was greater than 50 µM. The CC50 at 72 h in series [2] was greater than 50 µM.

Consider `CCCCn1c(=O)c2c(C)cccc2c2ccccc21`, for which the inhibition entry in the series with Hepatitis C virus [5] is “inactive”. For the same compound, in series [4], the “inhibition (INH)” value is recorded as “Not Active”.

As for `CCCCn1c(=O)c2ccccc2c2cc(CC)ccc21`, in the series on Hepatitis C virus [1] (setting [7]), the EC50 turned out to be 34.7 µM. Besides, the CC50 at 72 h in series [2] was found to be 40.5 µM.

Turning to `O=c1c2ccccc2c2cc(C(O)(C(F)(F)F)C(F)(F)F)ccc2n1CC1CCCCC1`, the 50% effective concentration (EC50) in the series on Hepatitis C virus [1] (setting [7]) was 6.7 µM. Further, the CC50 at 72 h in series [2] was 14.4 µM.

`CCCCn1c(=O)c2c3ccccc3ccc2c2ccccc21`: the EC50 in the series with Hepatitis C virus [1] (setting [7]) is 29.9 µM. Also, in series [2], the CC50 at 72 h is greater than 40 µM.

As for `CCCCn1c(=O)c2ccccc2c2cc(F)ccc21`, the EC50 in the series with Hepatitis C virus [1] (setting [7]) is greater than 50 µM. For the same compound, the CC50 at 72 h in series [2] is greater than 50 µM.

Regarding `O=c1c2ccccc2c2cc(C(O)(C(F)(F)F)C(F)(F)F)ccc2n1CC(F)(F)F`, the concentration for a half-maximal effect (EC50) in the series with Hepatitis C virus [1] (setting [7]) was 24.8 µM. In addition, the CC50 at 72 h in series [2] came to 30.3 µM.

Consider `CC1(C)CCC(C)(C)c2cc3c(cc21)[nH]c(=O)c1ccccc13`, for which, in the series on Hepatitis C virus [1] (nnc2), the EC50 result is given as “Not Active”. Further, the CC50 entry in series [2] is “Not Active”.
